In ChEMBL document CHEMBL5543163, “Druglike, 18F-labeled PET Tracers Targeting Fibroblast Activation Protein” (J Med Chem, 2024):
Values belong to the molecule of their own block, whether it stands above or below them.

Columns and labels:
[1] = Stability in female nude mouse harboring null mutation of CD1 antigen complex assessed as drug degradation at 5.1 to 7.4 MBq, iv measured at 60 mins by radio-HPLC analysis; assay type: ADME, organism-based; conditions: 1 h, dose 5.1-7.4 MBq
Procedure, shortened: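 Female CD1 nude mice received 5.1–7.4 MBq i.v. EDTA blood collected at 15, 30 and 60 min p.i. (n=3 per time point) was centrifuged to plasma, deproteinized with cold ACN and centrifuged. The supernatant was analyzed by radio-HPLC with 30 s fractions γ-counted to give the percent intact tracer.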

[2] = Ratio of drug level in tumor to muscle of female nude mouse harboring null mutation of CD1 antigen complex xenografted with human U-87 MG cells at 5 to 7.4 MBq, iv measured at 60 mins postinjection by gamma counter analysis; assay type: ADME, organism-based; conditions: in vivo, 1 h, dose 5-7.4 MBq
Procedure, shortened: (§1)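 Subcutaneous U-87MG xenografts (5×10^6 cells in DPBS, hind flank) were grown in female CD1 nude mice to about 200 mm3. After tail-vein radiotracer injection and a 60 min dynamic PET scan, tissues were harvested at 60 min p.i. and γ-counted (%ID/g). Tumor-to-tissue ratios are means ± SD of individual ratios, n=4 per tracer.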

[3] = Drug uptake in tumor of female nude mouse harboring null mutation of CD1 antigen complex xenografted with FAP-negative human HT-29 cells at 5 to 7.4 MBq, iv measured after 60 mins by autoradiography; assay type: ADME, organism-based, Neoplasm; conditions: in vivo, 1 h, dose 5-7.4 MBq
Procedure, shortened: (§2)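 Right after imaging and γ-counting, tumors from HT29 or U-87MG xenografts were snap-frozen and embedded in OCT. Sections of 100 µm were exposed overnight to phosphor screens. Non-blocked tumors were compared with tumors from mice pre-injected with the FAP inhibitor.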

[4] = Drug uptake in tumor of female nude mouse harboring null mutation of CD1 antigen complex xenografted with human U-87 MG cells with increased FAP positive tumor area at 5 to 7.4 MBq, iv measured after 60 mins by immunohistochemistry analysis; assay type: ADME, organism-based, Neoplasm; conditions: in vivo, 1 h, dose 5-7.4 MBq
[5] = Stability in CD1 mouse plasma assessed as compound remaining at 185 kBq measured upto 60 mins by radio-HPLC analysis; assay type: ADME, cell-free; conditions: read-out: Stability
Procedure, shortened: (§3)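 Radiotracer was incubated at 37 °C for up to 60 min in PBS (0.01 M, pH 7.4) or in mouse plasma. Samples were deproteinized with an equal volume of cold ACN and centrifuged. The supernatant was analyzed by radio-HPLC with 30 s fractions γ-counted to give the intact fraction. Triplicates.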

[6] = Drug uptake in bone structures of female nude mouse harboring null mutation of CD1 antigen complex xenografted with human U-87 MG cells at 5 to 7.4 MBq, iv measured after 60 mins by gamma counter analysis; assay type: ADME, organism-based, Bone element; conditions: in vivo, 1 h, dose 5-7.4 MBq
[7] = Stability in PBS assessed as drug degradation at 185 kBq measured upto 60 mins by radio-HPLC analysis; assay type: physicochemical; conditions: buffer, 1 h; procedure, shortened: as §3
[8] = Drug uptake in urinary bladder of female nude mouse harboring null mutation of CD1 antigen complex assessed as increase in renal excretion at 5.1 to 7.4 MBq, iv measured after 15 to 60 mins by gamma counter analysis; assay type: ADME, organism-based; conditions: in vivo, dose lower 5.1 MBq, time lower 15 min, dose upper 7.4 MBq, time upper 60 min
Procedure, shortened: (§4)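 Female CD1 nude mice, 6–8 weeks old (20–25 g), received the radiotracer through the lateral tail vein. At 15, 30 and 60 min p.i. (n = 3 per time point) blood was drawn by cardiac puncture and the animals were euthanized. Organs were excised, weighed and γ-counted. Uptake is expressed as %ID/g.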

[9] = Drug uptake in tumor of female nude mouse harboring null mutation of CD1 antigen complex xenografted with human HT-29 cells with decreased FAP positive tumor area at 5 to 7.4 MBq, iv measured after 60 mins by immunohistochemistry analysis; assay type: ADME, organism-based, Neoplasm; conditions: in vivo, 1 h, dose 5-7.4 MBq
[10] = Ratio of drug level in tumor to liver of female nude mouse harboring null mutation of CD1 antigen complex xenografted with human U-87 MG cells at 5 to 7.4 MBq, iv measured at 60 mins postinjection by gamma counter analysis; assay type: ADME, organism-based; conditions: in vivo, 1 h, dose 5-7.4 MBq; procedure, shortened: as §1
[11] = Drug uptake in tumor of female nude mouse harboring null mutation of CD1 antigen complex xenografted with human U-87 MG cells at 5 to 7.4 MBq, iv measured after 60 mins by autoradiography; assay type: ADME, organism-based, Neoplasm; conditions: in vivo, 1 h, dose 5-7.4 MBq; procedure, shortened: as §2
[12] = Drug uptake in kidney of female nude mouse harboring null mutation of CD1 antigen complex assessed as increase in renal excretion at 5.1 to 7.4 MBq, iv measured after 15 to 60 mins by gamma counter analysis; assay type: ADME, organism-based; conditions: in vivo, dose lower 5.1 MBq, time lower 15 min, dose upper 7.4 MBq, time upper 60 min; procedure, shortened: as §4
[13] = Ratio of drug level in tumor to blood of female nude mouse harboring null mutation of CD1 antigen complex xenografted with human U-87 MG cells at 5 to 7.4 MBq, iv measured at 60 mins postinjection by gamma counter analysis; assay type: ADME, organism-based; conditions: tumour, 1 h, dose 5-7.4 MBq; procedure, shortened: as §1
[14] = Stability in PBS assessed as compound remaining at 185 kBq measured upto 60 mins by radio-HPLC analysis; assay type: physicochemical; conditions: read-out: Stability; procedure, shortened: as §3
[15] = Ratio of drug level in tumor to small intestine of female nude mouse harboring null mutation of CD1 antigen complex xenografted with human U-87 MG cells at 5 to 7.4 MBq, iv measured at 60 mins postinjection by gamma counter analysis; assay type: ADME, organism-based; conditions: in vivo, 1 h, dose 5-7.4 MBq; procedure, shortened: as §1
[16] = Drug uptake in intestine of female nude mouse harboring null mutation of CD1 antigen complex at 5.1 to 7.4 MBq, iv measured after 15 to 60 mins by gamma counter analysis; assay type: ADME, organism-based; conditions: in vivo, dose lower 5.1 MBq, time lower 15 min, dose upper 7.4 MBq, time upper 60 min; procedure, shortened: as §4
[17] = Drug uptake in tumor of female nude mouse harboring null mutation of CD1 antigen complex xenografted with human U-87 MG cells at 5 to 7.4 MBq, iv measured at 60 mins by PET/CT analysis; assay type: ADME, organism-based, Neoplasm; conditions: in vivo, 1 h, dose 5-7.4 MBq
Procedure, shortened: (§5)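 U-87MG xenografts (5×10^6 cells, subcutaneous flank) were grown in female CD1 nude mice to about 200 mm3. Dynamic whole-body PET over 60 min p.i. was followed by CT. Images were reconstructed with OSEM 3D and expressed as %ID/mL to give time-activity curves. For blocking, the FAP inhibitor (5 mg/kg) was given via the tail vein 30 min before the tracer; n=4.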

[18] = Stability in CD1 mouse plasma assessed as drug degradation at 185 kBq measured upto 60 mins by radio-HPLC analysis; assay type: ADME, cell-free; conditions: 1 h; procedure, shortened: as §3
[19] = Drug uptake in tumor of female nude mouse harboring null mutation of CD1 antigen complex xenografted with human U-87 MG cells at 5 to 7.4 MBq, iv pretreated with (S)-N-(2-(2-cyano-4,4-difluoropyrrolidin-1-yl)-2-oxoethyl)quinoline-4-carboxamide for 30 mins followed by radioligand addition and measured measured after 60 mins by PET/CT analysis; assay type: ADME, organism-based, Neoplasm; conditions: in vivo, 1 h, dose 5-7.4 MBq; procedure, shortened: as §5
[20] = Drug uptake in liver of female nude mouse harboring null mutation of CD1 antigen complex at 5.1 to 7.4 MBq, iv measured after 15 to 60 mins by gamma counter analysis; assay type: ADME, organism-based; conditions: in vivo, dose lower 5.1 MBq, time lower 15 min, dose upper 7.4 MBq, time upper 60 min; procedure, shortened: as §4
[21] = Octanol/water partition coefficient, logD of compound at 74 kBq incubated for 2 mins by gamma counter method; assay type: physicochemical
Procedure, shortened: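 Octanol and PBS phases were mixed and vortexed for 2 min, then centrifuged at 3,000 rpm for 10 min. Aliquots of 0.5 mL from each phase were γ-counted and corrected for mass and density. LogD was taken as log10 of the octanol/PBS radioactivity ratio.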

[22] = Drug uptake in tumor of female nude mouse harboring null mutation of CD1 antigen complex xenografted with FAP-negative human HT-29 cells at 5 to 7.4 MBq, iv measured at 60 mins by PET/CT analysis; assay type: ADME, organism-based, Neoplasm; conditions: in vivo, 1 h, dose 5-7.4 MBq
Procedure, shortened: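 HT29 xenografts (10×10^6 cells, subcutaneous hind flank) were grown in female CD1 nude mice to about 200 mm3. After tail-vein injection of the tracer, dynamic PET over 60 min was followed by CT. Images were reconstructed with OSEM 3D and tumor uptake was expressed as %ID/mL from time-activity curves, n=4.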

[23] = Drug uptake in skull of female nude mouse harboring null mutation of CD1 antigen complex xenografted with human U-87 MG cells at 5 to 7.4 MBq, iv measured after 60 mins by gamma counter analysis; assay type: ADME, organism-based; conditions: in vivo, 1 h, dose 5-7.4 MBq
Prolyl endopeptidase FAP = target: T1, Prolyl endopeptidase FAP (Homo sapiens, UniProt Q12884); experiment: Inhibition of FAP (unknown origin)
T1 sequence (Q12884 whole entry): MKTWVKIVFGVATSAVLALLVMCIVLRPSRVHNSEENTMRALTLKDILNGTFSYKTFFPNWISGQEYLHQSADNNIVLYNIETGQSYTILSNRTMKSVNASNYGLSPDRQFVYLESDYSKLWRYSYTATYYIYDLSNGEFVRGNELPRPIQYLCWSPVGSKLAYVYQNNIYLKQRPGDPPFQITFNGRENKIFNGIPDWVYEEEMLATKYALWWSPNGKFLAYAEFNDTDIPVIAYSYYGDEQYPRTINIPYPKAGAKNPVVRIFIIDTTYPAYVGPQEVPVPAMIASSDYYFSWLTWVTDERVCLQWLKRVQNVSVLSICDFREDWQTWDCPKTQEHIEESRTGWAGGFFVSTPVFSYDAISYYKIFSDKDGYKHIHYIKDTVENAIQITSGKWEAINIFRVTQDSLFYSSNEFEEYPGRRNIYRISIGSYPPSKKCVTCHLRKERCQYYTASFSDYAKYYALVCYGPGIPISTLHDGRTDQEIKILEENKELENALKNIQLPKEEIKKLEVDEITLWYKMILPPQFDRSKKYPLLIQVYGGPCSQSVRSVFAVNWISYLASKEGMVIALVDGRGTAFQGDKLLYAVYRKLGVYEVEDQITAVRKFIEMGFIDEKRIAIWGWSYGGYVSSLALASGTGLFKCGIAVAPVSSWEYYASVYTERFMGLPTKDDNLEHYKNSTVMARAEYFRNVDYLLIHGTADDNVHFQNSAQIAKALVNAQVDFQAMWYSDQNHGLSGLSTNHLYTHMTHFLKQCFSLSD

Prolyl endopeptidase = target: T2, Prolyl endopeptidase (Homo sapiens, UniProt P48147); experiment: Inhibition of PREP (unknown origin)
T2 sequence (P48147 whole entry): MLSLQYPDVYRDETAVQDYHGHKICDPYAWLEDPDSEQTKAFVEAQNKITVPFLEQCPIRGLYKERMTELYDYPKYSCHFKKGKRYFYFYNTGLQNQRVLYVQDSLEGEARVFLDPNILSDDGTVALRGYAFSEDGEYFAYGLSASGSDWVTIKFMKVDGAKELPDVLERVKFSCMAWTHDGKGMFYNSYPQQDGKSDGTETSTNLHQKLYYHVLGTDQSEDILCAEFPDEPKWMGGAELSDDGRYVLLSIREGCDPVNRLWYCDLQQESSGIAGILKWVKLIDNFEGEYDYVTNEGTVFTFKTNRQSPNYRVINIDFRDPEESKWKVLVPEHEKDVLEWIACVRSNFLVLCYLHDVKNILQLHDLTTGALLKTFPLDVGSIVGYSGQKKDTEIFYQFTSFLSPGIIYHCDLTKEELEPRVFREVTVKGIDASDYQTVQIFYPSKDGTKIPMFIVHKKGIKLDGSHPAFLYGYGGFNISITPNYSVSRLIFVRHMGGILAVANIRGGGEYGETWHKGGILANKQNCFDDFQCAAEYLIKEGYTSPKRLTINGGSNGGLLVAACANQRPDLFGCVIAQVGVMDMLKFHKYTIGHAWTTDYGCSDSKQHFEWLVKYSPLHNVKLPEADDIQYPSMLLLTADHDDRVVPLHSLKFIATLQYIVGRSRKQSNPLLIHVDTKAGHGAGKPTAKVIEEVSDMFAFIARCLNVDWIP

- Stability [1]: Unstable
- Ratio [2]: 6.48
- Drug uptake [3]: Active
- Drug uptake [4]: Active
- remaining at 1 h, 185 kBq [5]: > 70%
- Drug uptake [6]: Active
- Stability [7]: Stable
- Drug uptake [8]: Active
- Drug uptake [9]: Not Active
- Ratio [10]: 1.64
- Drug uptake [11]: Active
- Drug uptake [12]: Active
- Ratio [13]: 5.01
- remaining at 1 h, 185 kBq [14]: > 70%
- Ratio [15]: 0.22
- Drug uptake [16]: Active
- Drug uptake [17]: < 3 %ID/ml
- Stability [18]: Stable
- Drug uptake [19]: Not Active
- Drug uptake [20]: Active
- logD at 2 min [21]: 0.77
- Drug uptake [22]: 1.86 %ID/ml
- Drug uptake [23]: Active
SMILES: COC(C[18F])COc1ccc2nccc(C(=O)NCC(=O)N3CC(F)(F)C[C@H]3C#N)c2c1 (stereo not given in full)

- IC50 (Prolyl endopeptidase FAP): 0.8 nM
- IC50 (Prolyl endopeptidase): 1700 nM
SMILES: CN(CC(=O)O)C1(CCCCNCCNc2c(NCCCCOc3ccc4nccc(C(=O)NCC(=O)N5CC(F)(F)C[C@H]5C#N)c4c3)c(=O)c2=O)CN(CC(=O)O)CCN(CC(=O)O)C1
